ChEMBL document CHEMBL1817556, “Substituted lactam and cyclic azahemiacetals modulate Pseudomonas aeruginosa quorum sensing” (Bioorg Med Chem, 2011)

Biological target: 3-(3-hydroxydecanoyloxy)decanoate synthase (Pseudomonas aeruginosa (strain ATCC 15692 / PAO1 / 1C / PRS 101 / LMG12228)) (UniProt Q51559)
Assay: Modulation of Pseudomonas aeruginosa lacZ-fused rhlA expressed in Escherichia coli DH5alpha co-expressing Ptac-rhlR at 0.002 mM after 4 hrs by beta-galactosidase assay relative to control
Procedure, shortened: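 E. coli DH5α carrying pECP61.5 (Ptac-rhlR plus PrhlA-lacZ) was grown overnight in LB with ampicillin 100 μg/ml and diluted to OD600 0.150. It was induced with 1 mM IPTG, and 2 μM C4-HSL plus compound or DMSO were added at OD600 1.0. Cultures were shaken 4 h at 37°C and β-galactosidase read in Miller units. Activity is % of solvent control, triplicates, ≥2 biological repeats, paired two-tailed t-test.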

## CCCC(=O)N[C@H]1CCOC1=O
  Activity: 100%
